From ChEMBL document CHEMBL1777810, “Synthesis and in vitro anti-HIV activity of N-1,3-benzo[d]thiazol-2-yl-2-(2-oxo-2H-chromen-4-yl)acetamide derivatives using MTT method” (Bioorg Med Chem Lett, 2011)
Values after ≈ are worked out from the molar mass of the structure shown.

How the values were obtained:
[1] = tested on: Human immunodeficiency virus 1; assay: Antiviral activity against wild type HIV1 infected in human MT4 cells assessed as protection against virus-induced cytopathogenicity after 5 days by MTT assay; details: Human immunodeficiency virus 1, MT4, 120 h
[2] = Cytotoxicity against human mock-infected MT4 cells after 4 days by MTT assay; assay type: cell-based
Summary of the method: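 Mock-infected MT-4 cells were grown in HEPES-buffered RPMI-1640 with 10% heat-inactivated FCS and subcultured every 3–4 d. Viability was read by MTT at 7.5 mg/ml for 1 h at 37 °C, with formazan dissolved in acidified Triton X-100/isopropanol and read at A540 minus A690. CC50 is the concentration lowering OD540 of the mock-infected control by 50%.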

COc1ccc2nc(NC(=O)Cc3cc(=O)oc4c3ccc3ccccc34)sc2c1
EC50 [1]: 100 µg/mL (≈ 240 µM)
CC50 at 96 h [2]: > 100 µg/mL

Cc1cccc2c(CC(=O)Nc3nc4ccc(F)cc4s3)cc(=O)oc12
EC50 [1]: 100 µg/mL (≈ 271 µM)
CC50 at 96 h [2]: > 100 µg/mL

Cc1ccc2c(CC(=O)Nc3nc4ccc(F)cc4s3)cc(=O)oc2c1C
EC50 [1]: 24 µg/mL (≈ 62.8 µM)
CC50 at 96 h [2]: > 24 µg/mL

Cc1ccc2c(CC(=O)Nc3nc4cc(Cl)c(F)cc4s3)cc(=O)oc2c1C
EC50 [1]: 97 µg/mL (≈ 233 µM)
CC50 at 96 h [2]: > 97 µg/mL

Cc1ccc2c(CC(=O)Nc3nc4ccc(Cl)cc4s3)cc(=O)oc2c1
EC50 [1]: 44 µg/mL (≈ 114 µM)
CC50 at 96 h [2]: > 44 µg/mL

Cc1ccc2c(CC(=O)Nc3nc4ccc(Cl)cc4s3)cc(=O)oc2c1C
EC50 [1]: 60 µg/mL (≈ 150 µM)
CC50 at 96 h [2]: > 60 µg/mL

O=C(Cc1cc(=O)oc2cc(O)ccc12)Nc1nc2ccc(F)cc2s1
EC50 [1]: 21 µg/mL (≈ 56.7 µM)
CC50 at 96 h [2]: > 21 µg/mL

Cc1ccc2oc(=O)cc(CC(=O)Nc3nc4ccc(F)cc4s3)c2c1
EC50 [1]: 20 µg/mL (≈ 54.3 µM)
CC50 at 96 h [2]: > 20 µg/mL

COc1ccc2nc(NC(=O)Cc3cc(=O)oc4ccc5ccccc5c34)sc2c1
EC50 [1]: 100 µg/mL (≈ 240 µM)
CC50 at 96 h [2]: > 100 µg/mL

Cc1ccc2c(CC(=O)Nc3nc4ccc([N+](=O)[O-])cc4s3)cc(=O)oc2c1
EC50 [1]: 49 µg/mL (≈ 124 µM)
CC50 at 96 h [2]: > 49 µg/mL

O=C(Cc1cc(=O)oc2cc(O)ccc12)Nc1nc2ccc(Cl)cc2s1
EC50 [1]: 7 µg/mL (≈ 18.1 µM)
CC50 at 96 h [2]: > 7 µg/mL

Cc1cccc2c(CC(=O)Nc3nc4ccc([N+](=O)[O-])cc4s3)cc(=O)oc12
EC50 [1]: 12 µg/mL (≈ 30.3 µM)
CC50 at 96 h [2]: > 12 µg/mL

O=C(Cc1cc(=O)oc2cc(O)ccc12)Nc1nc2cc(Cl)c(F)cc2s1
EC50 [1]: 100 µg/mL (≈ 247 µM)
CC50 at 96 h [2]: > 100 µg/mL

Cc1cc(C)c2oc(=O)cc(CC(=O)Nc3nc4ccc([N+](=O)[O-])cc4s3)c2c1
EC50 [1]: 100 µg/mL (≈ 244 µM)
CC50 at 96 h [2]: > 100 µg/mL

Cc1ccc2oc(=O)cc(CC(=O)Nc3nc4ccc(Cl)cc4s3)c2c1
EC50 [1]: 27 µg/mL (≈ 70.2 µM)
CC50 at 96 h [2]: > 27 µg/mL

Cc1ccc2c(CC(=O)Nc3nc4cc(Cl)c(F)cc4s3)cc(=O)oc2c1
EC50 [1]: 17 µg/mL (≈ 42.2 µM)
CC50 at 96 h [2]: > 17 µg/mL

Cc1cc(C)c2oc(=O)cc(CC(=O)Nc3nc4ccc(Cl)cc4s3)c2c1
EC50 [1]: 65 µg/mL (≈ 163 µM)
CC50 at 96 h [2]: > 65 µg/mL

Cc1ccc2c(CC(=O)Nc3nc4ccc(F)cc4s3)cc(=O)oc2c1
EC50 [1]: 44 µg/mL (≈ 119 µM)
CC50 at 96 h [2]: > 44 µg/mL

Cc1cccc2c(CC(=O)Nc3nc4ccc(Cl)cc4s3)cc(=O)oc12
EC50 [1]: 21 µg/mL (≈ 54.6 µM)
CC50 at 96 h [2]: > 21 µg/mL

Cc1cc(C)c2oc(=O)cc(CC(=O)Nc3nc4cc(Cl)c(F)cc4s3)c2c1
EC50 [1]: 16 µg/mL (≈ 38.4 µM)
CC50 at 96 h [2]: > 16 µg/mL

Cc1ccc2oc(=O)cc(CC(=O)Nc3nc4ccc([N+](=O)[O-])cc4s3)c2c1
EC50 [1]: 32 µg/mL (≈ 80.9 µM)
CC50 at 96 h [2]: > 32 µg/mL

O=C(Cc1cc(=O)oc2cc(O)ccc12)Nc1nc2ccc([N+](=O)[O-])cc2s1
EC50 [1]: 8 µg/mL (≈ 20.1 µM)
CC50 at 96 h [2]: > 8 µg/mL

Cc1cccc2c(CC(=O)Nc3nc4cc(Cl)c(F)cc4s3)cc(=O)oc12
EC50 [1]: 58 µg/mL (≈ 144 µM)
CC50 at 96 h [2]: > 58 µg/mL

Cc1ccc2oc(=O)cc(CC(=O)Nc3nc4cc(Cl)c(F)cc4s3)c2c1
EC50 [1]: 12 µg/mL (≈ 29.8 µM)
CC50 at 96 h [2]: > 12 µg/mL

Cc1cn([C@H]2C[C@H](N=[N+]=[N-])[C@@H](CO)O2)c(=O)[nH]c1=O [ZIDOVUDINE]
EC50 [1]: 0.0012 µg/mL (≈ 0.00449 µM)
CC50 at 96 h [2]: 65.4 µg/mL (≈ 245 µM)

Cc1ccc2c(CC(=O)Nc3nc4ccc([N+](=O)[O-])cc4s3)cc(=O)oc2c1C
EC50 [1]: 9 µg/mL (≈ 22 µM)
CC50 at 96 h [2]: > 9 µg/mL

Cc1cc(C)c2oc(=O)cc(CC(=O)Nc3nc4ccc(F)cc4s3)c2c1
EC50 [1]: 38 µg/mL (≈ 99.4 µM)
CC50 at 96 h [2]: > 38 µg/mL
